Experimental findings from PubChem BioAssay AID651999 (Sanford-Burnham Center for Chemical Genomics, 2013) are described below.

The structures appear in SMILES notation. Among all 360,000 compounds or so, about 1,400 (0.39%) were called active. The full list was thinned out, with actives kept by preference. Unmarked numbers belong to inactive results.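 The calls were made as follows: active = pattern-corrected inhibition above about 35%, with an unprinted fluorescence ratio check between 0.5 and 1.5 (limit read from the data, passing the limit was not always enough); inactive = the rest.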

Sequence of COP9 signalosome complex subunit 5 (Homo sapiens) (Q92905 whole entry, looked up, one chain of several): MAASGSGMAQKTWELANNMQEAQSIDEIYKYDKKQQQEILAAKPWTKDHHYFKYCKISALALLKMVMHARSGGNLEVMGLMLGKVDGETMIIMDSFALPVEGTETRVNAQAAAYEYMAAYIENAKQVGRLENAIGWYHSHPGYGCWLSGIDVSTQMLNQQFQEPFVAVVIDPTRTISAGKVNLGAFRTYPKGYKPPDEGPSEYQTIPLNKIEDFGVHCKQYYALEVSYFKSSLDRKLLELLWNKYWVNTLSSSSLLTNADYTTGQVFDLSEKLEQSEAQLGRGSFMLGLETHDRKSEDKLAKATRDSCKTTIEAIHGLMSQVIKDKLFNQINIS

This experiment deals with COP9 signalosome complex subunit 5 (Homo sapiens) (UniProt Q92905). Kind of experiment: inhibitors of CSN-mediated cullin deneddylation, primary screen, biochemical, fluorescence polarization, uHTS (AID 651999).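 Also: 0% = enzyme with substrate and 100% = substrate without enzyme.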 Conditions: Purified CSN, SCF-Nedd8-OG deneddylation, at 12.5 µM, active compounds read high. The method in brief:
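Detection – fluorescence polarization · System – HEK293T-derived human Csn5 enzyme · Controls – substrate-only high control, full reaction low control · Timing – 90 min, room temperature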
As a reminder, the inhibition is the drop in the measured response relative to a control, in per cent. As to `O=C(CCN1C(=O)COc2ccccc21)NCCCN1CCN(c2ccc(F)cc2)CC1`, the inhibition was -4.53%.
For `Cc1ccccc1-n1nc(C)c2cc(C(=O)NC3CC3)sc21`, the inhibition is -0.46%.
In the case of `CCCC/C(C)=N/NC(=O)NC1CCCCC1` it was -3.54%; in that of `O=C(NCc1ccncc1)C(=O)NCc1ccco1`, -6.34%; in that of `Fc1ccc(-n2c(Cc3ccccc3)nnc2SCc2nc(-c3ccc(Cl)cc3)no2)cc1`, 5.36%.
In the case of `C#CCOCCOCCOCCNc1nc(N2CCN(C(=O)C([C@@H](C)O)n3cc([C@@H](N)CCCCN)nn3)CC2)nc(N2CCN(C(=O)[C@H](CCCCN)n3cc(CN)nn3)CC2)n1` (stereo partly specified) it was 37% (active); in that of `CC(=O)N1CCN(S(=O)(=O)c2c(F)cc(F)c(Cl)c2F)CC1`, -5.22%; in that of `Cc1ccc(C(=O)O)cc1-c1ccc(/C=C2\SC(=O)N(CC(=O)Nc3ccc4c(c3)OCO4)C2=O)o1`, 102% (active).
The figure for `O=C(CCN1C(=O)c2ccncc2C1=O)Nc1ccc2c(c1)OCCO2` is 5.06%; for `O=C(NCCCn1ccnc1)c1cc2c(s1)CCCC2` it is 0.16%; for `CCC(C)(C)n1nnnc1CN1CCN(c2nc3ccc(C)cc3cc2C#N)CC1` it is 1.36%.
Take `Cc1cc2nc(-c3ccc(Cl)cc3)c(Cc3cccc(F)c3)n2c(C)c1Br`: the inhibition is 3.52%.
The figure for `COCc1cc(C)nc(Nc2cc(C)ccc2C)c1C#N` is 2.37%; for `COc1ccc(Cc2nnc(SCC(=O)N(c3ccccc3)C(C)C)n(N)c2=O)cc1` it is 2.75%; for `Cc1ccc(CC2C(=O)N(c3ccc(F)cc3)C(=O)C2C)cc1` (stereo unspecified) it is -0.88%.
In the case of `CCOC(=O)c1cc(NC(=O)c2ccc(Cl)cc2)c(=O)oc1-c1ccccc1` it was -2.25%; in that of `Cc1ccc(N=C2NC(=O)/C(=C/C=C/c3ccco3)S2)cc1C`, 51.9% (active); in that of `Cc1ccc(OCC(=O)Oc2ccccc2[N+](=O)[O-])cc1`, 1.14%.
The figure for `O=C(CCN1C(=O)c2ccccc2C1=O)NNC(=O)c1ccc(Cl)cc1Cl` is -5.29%.
For the molecule `Cc1cc(Br)cn2c(Cc3cccc(F)c3)c(-c3cccc(Br)c3)nc12`, the inhibition is 1.9%.
The figure for `CC1CC(C)CN(C(=O)CCNC(=O)Cn2cnc3ccccc3c2=O)C1` (stereo unspecified) is -0.46%; for `O=C(CSc1nc2ccccc2c(=O)[nH]1)Nc1nc(-c2ccc(Br)cc2)cs1` it is 55.8% (active); for `NC(=S)c1ccc(C(N)=S)o1` it is 2.12%.
The figure for `O=C(Nc1ccc(Br)cc1)c1cc(S(=O)(=O)Nc2ccccn2)ccc1Cl` is -4.77%; for `Cc1ccccc1C(=O)NNC(=O)CN1C(=O)c2ccccc2C1=O` it is 6.43%; for `CC(C)Cn1c(N)c(C(=O)NCc2cccs2)c2nc3ccccc3nc21` it is 36% (active).
In the case of `COC(=O)[C@@]12C[C@@H](CC(=O)NCc3cccc(C(F)(F)F)c3)C(=O)N(Cc3ccco3)C1=CCC(C)(C)C2` it was 1.26%; in that of `CC(C)(C)c1ccc(C(=O)N2CCC(C(=O)N3CCCCC3)CC2)cc1`, -2.5%; in that of `O=C1NC2(CCCCC2)N=C1c1ccccc1`, -2.27%.
`O=C(O)CC(c1ccccc1F)N1Cc2ccccc2C1=O` (stereo unspecified): the inhibition is -0.99%.
The figure for `C=CCn1c(=S)[nH]c2scc(-c3ccco3)c2c1=O` is 35.8% (active); for `CC1(C)C2CCC1(CS(=O)(=O)NCCc1c[nH]c3ccccc13)C(=O)C2` (stereo unspecified) it is -3.93%; for `Cc1cccc(-c2cnc(C(O)c3cc(C)cc(C)c3)[nH]2)c1` (stereo unspecified) it is -2.61%.
In the case of `Cc1ccn(CCC(=O)N2c3ccccc3CC2C)n1` (stereo unspecified) it was 0.86%.
Turning to `CCCN(CC1CC1)C(=S)NC(=O)c1ccccc1Br`, the inhibition is -6.61%.
The figure for `N#C/C(=C\C1=C(N2CCOCC2)C(=C\c2ccccc2)/CC1)C(=O)Nc1ccccc1F` is 59.9% (active).
The figure for `Cc1nn(C)c(Cl)c1CN1CCC(Oc2ccc(C(=O)N3CCCC3)cc2)CC1` is -0.97%; for `Cc1ccc(-n2nc3ccc(NC(=O)/C=C/c4ccco4)cc3n2)cc1C` it is 62.3% (active).
In the case of `CC1(C2CC2)NC(=O)N(CC(=O)N2CCN(c3ccccc3F)CC2)C1=O` (stereo unspecified) it was -0.85%; in that of `O=C1CSC(c2ccc(Cl)cc2)N1` (stereo unspecified), -5.2%.
Turning to `CC(Oc1ccc(-c2ccccc2)c(F)c1)c1ccn(S(=O)(=O)c2cccc3ccccc23)n1` (stereo unspecified), the inhibition was 3.61%.
In the case of `COc1cc(/C=N\NC(=O)c2nonc2N)c(OC)cc1Br` it was 3.66%; in that of `COc1ccc(NS(=O)(=O)c2ccc(C)c(C(=O)NCC(c3cccs3)N3CCOCC3)c2)cc1` (stereo unspecified), 1.17%.
The figure for `COc1ccccc1N1CCN(C(=O)C(=O)N/N=C/c2ccccc2F)CC1` is -1.85%; for `O=C(Cc1coc2ccc3ccccc3c12)NCc1cccs1` it is -8.34%.
The figure for `COc1cc(/C=C(\C#N)c2nc3c(s2)CC(C)CC3)ccc1O` (stereo unspecified) is 82% (active).
Take `CC1CC(C)CN(S(=O)(=O)c2cccc3nonc23)C1` (stereo unspecified): the inhibition was 0.47%.
The figure for `Cc1cc(C(=O)CCC(=O)NNC(=O)c2ccccc2O)c(C)s1` is 36.4% (active); for `COc1cccc(/C=N/NC(=O)c2[nH]nc3c2CCc2ccccc2-3)c1O` it is 67% (active); for `COc1ccc2c(c1)OC(O)(C(F)(F)C(F)F)CC2=O` (stereo unspecified) it is 2.02%.
The figure for `COc1ccc(C(C(=O)NC2CCCC2)N(CCCO)C(=O)Cn2nnc(-c3ccc(C)o3)n2)cc1` (stereo unspecified) is -1.83%.
